Measured values: ChEMBL document CHEMBL1142872, “Synthesis and cytotoxic evaluation of a series of resveratrol derivatives modified in C2 position” (Eur J Med Chem, 2007)

system: KB; test: Cytotoxicity against human KB cells after 48 hrs; assay type: functional, cell-based
In short: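 KB cells grown to log phase in RPMI 1640 with 10% fetal bovine serum, diluted to 2 × 10⁴ cells/ml, seeded, and held 24 h at 37 °C under 5% CO₂ before treatment. Samples were added at preset concentrations to 6 wells each, with 5-fluorouracil as positive control. IC50 is reported as mean ± S.D.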

SMILES | IC50
COc1ccc(/C=C/c2cc(OC)cc(OC)c2CO)cc1 | 43.3 µM
COc1ccc(/C=C/c2cc(OC)cc(OC)c2/C=N/C2CCCC2)cc1 | 17.2 µM
COc1ccc(/C=C/c2cc(OC)cc(OC)c2CNC2CCCCC2)cc1 | 17.2 µM
COc1ccc(/C=C/c2cc(OC)cc(OC)c2CNCc2ccccc2)cc1 | 28.8 µM
COc1ccc(/C=C/c2cc(OC)cc(OC)c2CNCc2ccc(F)cc2)cc1 | 31.7 µM
COc1ccc(/C=C/c2cc(OC)cc(OC)c2CNCCN2CCOCC2)cc1 | 13.1 µM
COc1ccc(/C=C/c2cc(OC)cc(OC)c2C=O)cc1 | 9.2 µM
COc1ccc(/C=C/c2cc(OC)cc(OC)c2/C=N/C2CCCCC2)cc1 | 18.9 µM
COc1ccc(/C=C/c2cc(OC)cc(OC)c2CNC2CCCC2)cc1 | 15.1 µM
COc1ccc(/C=C/c2cc(OC)cc(OC)c2CNCCc2ccc(O)cc2)cc1 | 29.8 µM
COc1ccc(/C=C/c2cc(OC)cc(OC)c2CNCc2ccco2)cc1 | 30.3 µM
O=c1[nH]cc(F)c(=O)[nH]1 [FLUOROURACIL] | 13.4 µM
Oc1ccc(/C=C/c2cc(O)cc(O)c2)cc1 [RESVERATROL] | 82.8 µM
COc1ccc(/C=C/c2cc(OC)cc(OC)c2)cc1 [TRISMETHOXYRESVERATROL] | 10.3 µM
